Test results: ChEMBL document CHEMBL1146033, “Synthesis, calpain inhibitory activity, and cytotoxicity of P2-substituted proline and thiaproline peptidyl aldehydes and peptidyl alpha-ketoamides” (J Med Chem, 2006)
pKi: −log10 of the molar value.

Columns and labels:
PC-3 = experiment: Antiproliferative activity against human PC3 cell line by MTT assay; format: functional
Method in brief: (§1)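 Cells seeded at 2000 to 15000 per well, exposed to drug at 1 to 100 µM for 96 h at 37 °C, 5% CO2; untreated wells as negative control. MTT (5 mg/mL) added for final 2-4 h, formazan dissolved in DMSO, absorbance at 595 nm. GI50 (50% reduction in living cells vs untreated) from nonlinear regression of % survival against concentration.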

HeLa = experiment: Antiproliferative activity against human HeLa cell line by MTT assay; format: functional; method in brief: as §1
[1] = target: T1, Calpain-1 catalytic subunit (Sus scrofa, UniProt P35750); experiment: Inhibition of porcine erythrocyte mu calpain
T1 sequence (P35750 whole entry): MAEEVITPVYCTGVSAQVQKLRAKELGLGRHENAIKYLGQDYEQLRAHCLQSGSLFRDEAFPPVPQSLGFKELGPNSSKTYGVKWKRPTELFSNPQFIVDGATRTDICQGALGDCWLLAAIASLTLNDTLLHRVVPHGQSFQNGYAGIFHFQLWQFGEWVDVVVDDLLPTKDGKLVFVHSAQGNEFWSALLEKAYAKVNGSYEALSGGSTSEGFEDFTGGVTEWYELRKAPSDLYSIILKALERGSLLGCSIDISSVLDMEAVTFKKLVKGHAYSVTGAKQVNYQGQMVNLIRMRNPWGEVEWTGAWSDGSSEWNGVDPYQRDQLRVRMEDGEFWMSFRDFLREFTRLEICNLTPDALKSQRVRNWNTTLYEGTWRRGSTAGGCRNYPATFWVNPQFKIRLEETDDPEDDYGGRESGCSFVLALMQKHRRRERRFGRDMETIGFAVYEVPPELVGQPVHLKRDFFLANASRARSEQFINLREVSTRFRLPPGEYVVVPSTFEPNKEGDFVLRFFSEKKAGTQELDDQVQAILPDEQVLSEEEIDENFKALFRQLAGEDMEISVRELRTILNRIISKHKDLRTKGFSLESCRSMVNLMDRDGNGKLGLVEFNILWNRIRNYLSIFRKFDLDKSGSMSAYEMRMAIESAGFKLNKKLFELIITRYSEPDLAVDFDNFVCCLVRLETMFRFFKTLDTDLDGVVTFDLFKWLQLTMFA
Method in brief: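 µ-Calpain (1 µg, porcine erythrocyte) in 50 mM Tris HCl pH 7.4, 50 mM NaCl, 10 mM DTT, 1 mM EDTA, 1 mM EGTA, 5 mM CaCl2, fluorogenic Suc-Leu-Tyr-AMC at 0.2 or 1.0 mM, varying inhibitor in DMSO (2% total). Ki from Dixon plots (1/v vs I) of triplicate-averaged data, intersecting lines r ≥ 0.95.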

DU-145 = experiment: Antiproliferative activity against human DU145 cell line by MTT assay; format: functional; method in brief: as §1
Cathepsin B = Cathepsin B (Homo sapiens, UniProt P07858); experiment: Inhibition of human liver cathepsin B
Method in brief: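 Human liver cathepsin B (1 nM) in 50 mM NaOAc pH 6.0, 1 mM EDTA, 0.5 mM DTT, with Z-Arg-Arg-AMC at 50 or 250 µM and varying inhibitor in DMSO (2% total). Ki from Dixon plots of triplicate-averaged data, intersecting lines r ≥ 0.95; selectivity ratio = cathepsin B Ki / µ-calpain Ki.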

[2] = Selectivity ratio, Ki for human cathepsin B/Ki for porcine mu calpain
Daudi = experiment: Antiproliferative activity against human Daudi cell line by MTT assay; format: functional; method in brief: as §1
Jurkat [3] = experiment: Antiproliferative activity against human Jurkat cell line by MTT assay; format: functional; method in brief: as §1
Jurkat [4] = experiment: Inhibition of calpain-mediated production of spectrin breakdown products in Jurkat cells at 20 uM; format: functional, Homo sapiens; set-up: scale not given: the % may be the effect or the level left
Method in brief: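 Jurkat cells washed in HEPES-buffered saline, preincubated 10 min with inhibitor at 20 µM, then ionomycin (20 µM final) and Ca2+ (5 mM final) added; 60 min at 37 °C. Lysates resolved by SDS-PAGE, immunoblotted for α-spectrin and β-actin, chemiluminescence. 145/150-kDa spectrin breakdown doublet quantified by densitometry, normalized to β-actin.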

Structure (SMILES) | GI50 (PC-3) [µM] | GI50 (HeLa) [µM] | pKi [1] | GI50 (DU-145) [µM] | pKi (Cathepsin B) | Selectivity ratio [2] | GI50 (Daudi) [µM] | GI50 (Jurkat [3]) [µM] | Activity (Jurkat [4]) [%]
O=CC(Cc1ccccc1)NC(=O)[C@H]1CCCN1S(=O)(=O)c1ccc([N+](=O)[O-])cc1 (stereo not given in full) | 49.3 | 40.4 | 7.70 | 42.4 | 5.43 | 188 | 32.5 | 33.8 | 22.8
Cc1ccc(S(=O)(=O)N2CSC[C@@H]2C(=O)NC(C=O)Cc2ccccc2)cc1 (stereo not given in full) | 5.17 | 4.37 | 7.15 | 6 | 6.92 | 1.7 | 2.17 | 3.21 | 82.4
Cc1ccc(S(=O)(=O)N2CCC[C@@H]2C(=O)NC(C=O)Cc2ccccc2)cc1 (stereo not given in full) | 40.1 | 48.9 | 7.09 | 45.2 | 4.92 | 151 | 16.7 | 17.6 | 
COc1ccc(S(=O)(=O)N2CCC[C@@H]2C(=O)NC(C=O)Cc2ccccc2)cc1 (mixture of isomers) | 19.7 | 38.5 | 7.43 | 63.2 | 5.83 | 40 | 35.3 | 25.4 | 
O=CC(Cc1ccccc1)NC(=O)[C@H]1CSCN1S(=O)(=O)c1ccc(I)cc1 (mixture of isomers) | 6.38 | 5.42 | 7.38 | 6.29 | 6.96 | 2.61 | 4.48 | 5.97 | 
Cc1ccc(S(=O)(=O)N2CCC[C@@H]2C(=O)NC(Cc2ccccc2)C(=O)C(=O)NCCc2ccccc2)cc1 (mixture of isomers) | 20.8 | 22.9 | 6.07 | 22.6 | 5.16 | 8.12 | 19.6 | 21.9 | 
CCCCS(=O)(=O)N1CCC[C@@H]1C(=O)NC(C=O)Cc1ccccc1 (mixture of isomers) |  |  | 6.50 |  | 5.83 | 4.72 |  |  | 
O=CC(Cc1ccccc1)NC(=O)[C@H]1CSCN1S(=O)(=O)c1ccc(Br)cc1 (mixture of isomers) |  |  | 7.13 |  | 7.05 | 1.21 |  |  | 
O=CC(Cc1ccccc1)NC(=O)[C@H]1CCCN1S(=O)(=O)c1ccc(Br)cc1 (mixture of isomers) |  |  | 6.89 |  | 5.35 | 34.5 |  |  | 
O=CC(Cc1ccccc1)NC(=O)[C@H]1CCCN1S(=O)(=O)c1ccc(Cl)cc1 (mixture of isomers) |  |  | 6.85 |  | 5.27 | 38.2 |  |  | 
O=CC(Cc1ccccc1)NC(=O)[C@H]1CCCN1S(=O)(=O)c1ccc(F)cc1 (mixture of isomers) | 27.1 | 27.4 | 6.41 | 24.8 | 5.16 | 18.1 | 24.8 | 24.2 | 
COc1ccc(S(=O)(=O)N2CCC[C@@H]2C(=O)NC(Cc2ccccc2)C(=O)C(=O)NCCc2ccccc2)cc1 (mixture of isomers) | 14.6 | 31.4 | 6.35 | 30 | 5.59 | 5.7 | 22.4 | 23.8 | 
O=CC(Cc1ccccc1)NC(=O)[C@H]1CCCN1S(=O)(=O)c1ccccc1[N+](=O)[O-] (mixture of isomers) |  |  | 6.37 |  | 5.34 | 10.9 |  |  | 
O=CC(Cc1ccccc1)NC(=O)[C@H]1CCCN1S(=O)(=O)c1ccccc1 (mixture of isomers) |  |  | 6.71 |  | 5.61 | 13 |  |  | 
O=CC(Cc1ccccc1)NC(=O)[C@H]1CCCN1S(=O)(=O)c1cccc2ccccc12 (mixture of isomers) |  |  | 6.72 |  | 5.60 | 13 |  |  | 
O=CC(Cc1ccccc1)NC(=O)[C@H]1CSCN1S(=O)(=O)c1ccc(F)cc1 (mixture of isomers) | 7.04 | 7.12 | 6.96 | 6.22 | 6.47 | 3.09 | 3.54 | 6.13 | 
O=CC(Cc1ccccc1)NC(=O)[C@H]1CSCN1S(=O)(=O)c1ccc(Cl)cc1 (mixture of isomers) |  |  | 7.05 |  | 6.64 | 2.5 |  |  | 
CC(C)S(=O)(=O)N1CCC[C@@H]1C(=O)NC(C=O)Cc1ccccc1 (mixture of isomers) |  |  | 6.08 |  | 5.46 | 1.19 |  |  | 
O=CC(Cc1ccccc1)NC(=O)[C@H]1CCCN1S(=O)(=O)c1ccc(I)cc1 (mixture of isomers) |  |  | 7.48 |  | 5.38 | 131 |  |  | 
O=CC(Cc1ccccc1)NC(=O)[C@H]1CCCN1S(=O)(=O)c1cccc([N+](=O)[O-])c1 (mixture of isomers) |  |  | 6.59 |  | 5.26 | 21.3 |  |  | 
O=C(NCCc1ccccc1)C(=O)C(Cc1ccccc1)NC(=O)[C@H]1CCCN1S(=O)(=O)c1ccc([N+](=O)[O-])cc1 (mixture of isomers) | 27.8 | 27.6 | 6.55 | 31.8 | 4.92 | 18.1 | 23.1 | 21.3 | 
